# In ChEMBL document CHEMBL1156795, “Rational design of 5-phenyl-3-isoxazolecarboxylic acid ethyl esters as growth inhibitors of Mycobacterium tuberculosis. a potent and selective series for further drug development” (J Med Chem, 2010):
# pIC50: −log10 of the molar value. Activity calls are given as the source filed them. No cut-off for these calls is given here.
# Assays:
# [1] = tested on: Mycobacterium tuberculosis; assay: Antimycobacterial activity against Mycobacterium tuberculosis H37Rv expressing pFCA-luxAB after 10 days by low-oxygen recovery assay; assay type: functional; conditions: 240 h
# Procedure, shortened: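 Low oxygen recovery assay (LORA): a luminescence-based read-out of activity against non-replicating Mtb under oxygen-deprived conditions. MIC averaged over two to three independent experiments.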
# [2] = tested on: Mycobacterium tuberculosis; assay: Antimycobacterial activity against Mycobacterium tuberculosis H37Rv after […] by microplate alamar; assay type: functional
# Procedure, shortened: (§1)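 Microplate Alamar blue assay (MABA) on Mtb H37Rv. MIC reported as the average of two to three independent experiments.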
# Vero = assay: (§2) Cytotoxicity against african green monkey Vero cells after 72 hrs; assay type: cell-based, Chlorocebus sabaeus; conditions: Chlorocebus sabaeus, Vero, 72 h
# [3] = as §2; assay type: cell-based, Chlorocebus sabaeus; conditions: chlorocebus sabaeus, Vero cells; read-out: MIC
# [4] = tested on: Mycobacterium tuberculosis; assay: Antimycobacterial activity against Mycobacterium tuberculosis H37Rv; assay type: functional; procedure, shortened: as §1
# Candida albicans = assay: Antimicrobial activity against Candida albicans; assay type: functional
# Toxoplasma gondii = assay: Antimicrobial activity against Toxoplasma gondii; assay type: functional, organism-based
# Staphylococcus aureus = assay: Antimicrobial activity against Staphylococcus aureus; assay type: functional
# Escherichia coli = assay: Antimicrobial activity against Escherichia coli; assay type: functional
# [5] = tested on: Mycolicibacterium smegmatis; assay: Antimicrobial activity against Mycobacterium smegmatis; assay type: functional
compound,measurement,setting,value
CCOC(=O)c1cc(-c2cccc(OCc3cccc(OC)c3)c2)on1,MIC,[1],26.7 µM
same,MIC,[2],2.1 µM
same,pIC50,Vero,< 3.89
NNC(=O)c1ccncc1 [ISONIAZID],MIC,[1],> 128 µM
same,MIC,[2],0.5 µM
same,MCC at 72 h,[3],> 128 µM
CCOC(=O)c1cc(-c2cccc(OCc3ccccc3C(F)(F)F)c2)on1,MIC,[1],34.8 µM
same,MIC,[2],1.5 µM
same,pIC50,Vero,< 3.89
CCOC(=O)c1cc(-c2cccc(OCc3cccc(C)c3)c2)on1,MIC,[1],14.9 µM
same,MIC,[2],1.2 µM
same,pIC50,Vero,< 3.89
CCOC(=O)c1cc(-c2cccc(OCc3ccc(C(F)(F)F)cc3)c2)on1,MIC,[1],11.8 µM
same,MIC,[2],0.4 µM
same,pIC50,Vero,< 3.89
CO[C@H]1/C=C/O[C@@]2(C)Oc3c(C)c(O)c4c(O)c(c(/C=N/N5CCN(C)CC5)c(O)c4c3C2=O)NC(=O)/C(C)=C\C=C\[C@H](C)[C@H](O)[C@@H](C)[C@@H](O)[C@@H](C)[C@H](OC(C)=O)[C@@H]1C [RIFAMPIN],MIC,[1],1.9 µM
same,MIC,[2],0.1 µM
CCOC(=O)c1cc(-c2ccc(NCc3cccc(C(F)(F)F)c3)cc2)on1,MIC,[1],6.3 µM
same,MIC,[2],0.6 µM
same,pIC50,Vero,< 3.89
CCOC(=O)c1cc(-c2cccc(OCc3cccc(F)c3F)c2)on1,MIC,[1],26.8 µM
same,MIC,[2],1.6 µM
same,pIC50,Vero,< 3.89
CCOC(=O)c1cc(-c2cccc(OCc3cccc(N)c3)c2)on1,MIC,[1],25.8 µM
same,MIC,[2],1.5 µM
same,pIC50,Vero,< 3.89
CCOC(=O)c1cc(-c2cccc(OCc3ccc(F)cc3)c2)on1,MIC,[1],24 µM
same,MIC,[2],1.8 µM
CCOC(=O)c1cc(-c2cccc(OCc3ccccc3[N+](=O)[O-])c2)on1,MIC,[1],25.8 µM
same,MIC,[2],1.5 µM
same,pIC50,Vero,< 3.89
CCOC(=O)c1cc(-c2cccc(OCc3ccc(Cl)c(Cl)c3)c2)on1,MIC,[1],10.6 µM
same,MIC,[2],2.7 µM
CCOC(=O)c1cc(-c2cccc(OCc3ccccc3F)c2)on1,MIC,[1],19.1 µM
same,MIC,[2],1.1 µM
CCOC(=O)c1cc(-c2cccc(OCc3cccc(OC(F)(F)F)c3)c2)on1,MIC,[1],13.1 µM
same,MIC,[2],0.7 µM
same,pIC50,Vero,4.00
O=[N+]([O-])c1cn2c(n1)OC[C@@H](OCc1ccc(OC(F)(F)F)cc1)C2 [PRETOMANID],MIC,[1],3.8 µM
same,MIC,[2],0.3 µM
CCOC(=O)c1cc(-c2ccc(C(O)c3cccc(OC)c3)cc2)on1 (stereo not drawn),MIC,[1],23.9 µM
same,MIC,[2],2.8 µM
CCOC(=O)c1cc(-c2cccc(OCc3cc(F)ccc3F)c2)on1,MIC,[1],23.7 µM
same,MIC,[2],0.9 µM
same,pIC50,Vero,< 3.89
CCOC(=O)c1cc(-c2cccc(O)c2)on1,MIC,[1],114 µM
same,MIC,[2],7.3 µM
CCOC(=O)c1cc(-c2cccc(NC(=O)c3cccc(C(F)(F)F)c3)c2)on1,MIC,[1],28.3 µM
same,MIC,[2],1.4 µM
same,pIC50,Vero,< 3.89
CCOC(=O)c1cc(-c2cccc(OCc3ccccc3Cl)c2)on1,MIC,[1],10.1 µM
same,MIC,[2],0.9 µM
same,pIC50,Vero,< 3.89
CCOC(=O)c1cc(-c2cccc(OCc3cccc(C#N)c3)c2)on1,MIC,[1],26.5 µM
same,MIC,[2],0.6 µM
same,pIC50,Vero,< 3.89
CCOC(=O)c1cc(-c2cccc(OCc3ccccc3)c2)on1,MIC,[1],41.5 µM
same,MIC,[2],1.2 µM
same,pIC50,Vero,< 3.89
CCOC(=O)c1cc(-c2cccc(OCc3cccc(C(F)(F)F)c3F)c2)on1,MIC,[1],7 µM
same,MIC,[2],0.6 µM
same,pIC50,Vero,< 3.89
CCOC(=O)c1cc(-c2cccc(OCc3ccc(F)c(F)c3)c2)on1,MIC,[1],19.2 µM
same,MIC,[2],0.6 µM
same,pIC50,Vero,< 3.89
CCOC(=O)c1cc(-c2cccc(OCc3cccc(C(=O)N4CCOCC4)c3)c2)on1,MIC,[1],> 128 µM
same,MIC,[2],> 128 µM
same,pIC50,Vero,< 3.89
CCOC(=O)c1cc(-c2cccc(OCc3cc(F)ccc3Cl)c2)on1,MIC,[1],15.1 µM
same,MIC,[2],0.9 µM
CCOC(=O)c1cc(-c2ccccc2NC(=O)c2ccccc2)on1,MIC,[1],> 128 µM
same,MIC,[2],> 128 µM
OC(c1cc(C(F)(F)F)nc2c(C(F)(F)F)cccc12)C1CCCCN1 (stereo not drawn) [MEFLOQUINE],MIC,[4],13 µM
CCOC(=O)c1cc(-c2cccc(OCc3cccc(C(F)(F)F)c3)c2)on1,MIC,[1],8 µM
same,MIC,[2],0.6 µM
same,MIC,Candida albicans,> 100 µM
same,Activity,Toxoplasma gondii,inactive
same,pIC50,Vero,< 3.89
same,MIC,Staphylococcus aureus,> 100 µM
same,MIC,Escherichia coli,> 100 µM
same,MIC,[5],> 100 µM
CCOC(=O)c1cc(-c2cccc(OCc3c(F)ccc(F)c3F)c2)on1,MIC,[1],10.9 µM
same,MIC,[2],1 µM
CCOC(=O)c1cc(-c2cccc(OCc3ccc(F)cc3F)c2)on1,MIC,[1],15.7 µM
same,MIC,[2],1 µM
same,pIC50,Vero,< 3.89
CCOC(=O)c1cc(-c2cccc(NCc3cccc(C(F)(F)F)c3)c2)on1,MIC,[1],15.3 µM
same,MIC,[2],1.1 µM
same,pIC50,Vero,< 3.89
CCOC(=O)c1cc(/C=C/c2cccc(C(F)(F)F)c2)on1,MIC,[4],0.73 µM
CCOC(=O)c1cc(-c2cccc(OCc3cc(F)cc(F)c3)c2)on1,MIC,[1],16.6 µM
same,MIC,[2],4.4 µM
same,pIC50,Vero,< 3.89
CCOC(=O)c1cc(-c2cccc(Oc3cc(C(F)(F)F)nc4ccccc34)c2)on1,MIC,[4],0.95 µM
CCOC(=O)c1cc(-c2cccc(OCc3cccc(F)c3)c2)on1,MIC,[1],18.9 µM
same,MIC,[2],0.8 µM
same,pIC50,Vero,< 3.89
CCOC(=O)c1cc(-c2cccc(OCc3ccc(F)c(F)c3)c2)[nH]n1,MIC,[1],> 128 µM
same,MIC,[2],32 µM
CCOC(=O)c1ccc(COc2cccc(-c3cc(C(=O)OCC)no3)c2)cc1,MIC,[1],32.7 µM
same,MIC,[2],0.4 µM
same,pIC50,Vero,< 3.89
CCOC(=O)c1cc(-c2cccc(Oc3cccc(C(F)(F)F)c3)c2)on1,MIC,[1],10.5 µM
same,MIC,[2],1 µM
same,pIC50,Vero,< 3.89
CCOC(=O)c1cc(-c2cccc(OCc3cccc(Br)c3)c2)on1,MIC,[1],12.7 µM
same,MIC,[2],0.8 µM
same,pIC50,Vero,< 3.89
CCOC(=O)c1cc(-c2cccc(OCC(=O)N3CCOCC3)c2)on1,MIC,[1],48.9 µM
same,MIC,[2],13.8 µM
CCOC(=O)c1cc(-c2cccc(OCc3ccc(F)c(F)c3F)c2)on1,MIC,[1],12.6 µM
same,MIC,[2],0.9 µM
same,pIC50,Vero,< 3.89
CCOC(=O)c1cc(COc2cc(C(F)(F)F)nc3c(C(F)(F)F)cccc23)on1,MIC,[4],0.9 µM
CCOC(=O)c1cc(-c2cccc(OCc3c(F)cccc3F)c2)on1,MIC,[1],12.8 µM
same,MIC,[2],1.2 µM
same,pIC50,Vero,< 3.89
CCOC(=O)c1cc(-c2cccc(OCc3cccc(Cl)c3)c2)on1,MIC,[1],10.8 µM
same,MIC,[2],1 µM
same,pIC50,Vero,< 3.89
CCOC(=O)c1cc(-c2cccc(OCc3cccc([N+](=O)[O-])c3)c2)on1,MIC,[1],8.7 µM
same,MIC,[2],0.6 µM
same,pIC50,Vero,< 3.89
